The text below walks through data of ChEMBL document CHEMBL4422643, “Physalactone and 4β-Hydroxywithanolide E Isolated from Physalis peruviana Inhibit LPS-Induced Expression of COX-2 and iNOS Accompanied by Abatement of Akt and STAT1” (J Nat Prod, 2019).

Data set [1] has as its target RAC-alpha serine/threonine-protein kinase (Mus musculus) (UniProt P31750). Briefly: Inhibition of LPS-induced AKT phosphorylation at S473 residue in mouse RAW264.7 cells at 40 uM preincubated for 30 mins followed by LPS-stimulation and measured up to 240 mins by Western blot analysis. In kind it is cell-based. The procedure, abridged:
(§1)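 RAW 264.7 cells were pretreated 30 min with compound (5 or 40 μM), then given LPS 1 μg/mL for several time points. Western blots of whole-cell lysates probed IκBα, total and Ser473-phospho Akt, and total and Tyr701-phospho STAT1, with GAPDH as loading reference. Detection used HRP chemiluminescence.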
(In general: In western blotting, separated proteins are transferred to a membrane and probed.)

The test system of data set [2] is RAW264.7. Put plainly: Antiinflammatory activity against mouse RAW264.7 cells assessed as inhibition of LPS-induced nitric oxide production by measuring nitrite levels at 50 uM preincubated for 30 mins followed by LPS challenge and measured after 16 hrs by Griess assay (reference value: 32.4 +/- 0.9 uM). In kind it is functional. (Griess reagent forms a coloured azo dye with nitrite.)

Data set [3] concerns RAW264.7. Put plainly: Antiinflammatory activity against mouse RAW264.7 cells assessed as inhibition of LPS induced iNOS expression at 50 uM preincubated for 30 mins followed by LPS challenge and measured after 16 hrs by Western blot analysis. In kind it is functional, cell-based. The procedure, abridged:
(§2)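 RAW 264.7 cells in DMEM with 10% heat-inactivated FBS and penicillin/streptomycin at 37 °C, 5% CO2. Cells were pretreated 30 min at 50 μM, then given LPS 1 μg/mL for 16 h. iNOS and COX-2 protein were detected by Western blot (8–12% SDS-PAGE, PVDF, HRP secondary, chemiluminescence imaging), with equal total protein loaded by Bradford assay. n = 3.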

Data set [4] concerns RAW264.7. Briefly: Effect on total STAT1 expression in LPS-stimulated mouse RAW264.7 cells at 40 uM preincubated for 30 mins followed by LPS-stimulation and measured up to 240 mins by Western blot analysis. Format: ADME, cell-based. To be noted: raw264.7, 4 h. The gist of the method: as §1
Data set [5] relates to RAW264.7. Put plainly: Antiinflammatory activity against mouse RAW264.7 cells assessed as inhibition of LPS induced iNOS expression preincubated for 30 mins followed by LPS challenge and measured after 16 hrs by Western blot analysis. Format: functional, cell-based.
The subject of data set [6] is RAW264.7. Put plainly: Antiinflammatory activity against mouse RAW264.7 cells assessed as inhibition of LPS induced COX2 mRNA expression preincubated for 30 mins followed by LPS challenge and measured after 3 to 12 hrs by SYBR green dye based qRT-PCR analysis. Format: functional, cell-based. The procedure, abridged: (§3)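 RAW 264.7 cells were pretreated 30 min, then given LPS 1 μg/mL for 3, 6, 9 or 12 h. Total RNA went to qRT-PCR with SYBR Green for Nos2/Ptgs2. Values were normalized to β-actin by 2^−ΔΔCT and expressed as fold change versus unstimulated cells. n = 3; means ± SD; significance versus LPS-only at p < 0.05.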
(In general: In qPCR the cycle at which signal appears reflects the starting amount.)

In data set [7] the target is T1, I-kappa-B kinase (Mus musculus) (UniProt Q60680+O88351+O88522). Put plainly: Effect on IKK-mediated IkappaBalpha degradation in LPS-stimulated mouse RAW264.7 cells at 40 uM preincubated for 30 mins followed by LPS-stimulation and measured after 10 mins by Western blot analysis. Format: cell-based. The procedure, abridged:
as §1

Data set [8] deals with T2, Signal transducer and activator of transcription 1 (Mus musculus) (UniProt P42225).
T2 sequence (whole entry): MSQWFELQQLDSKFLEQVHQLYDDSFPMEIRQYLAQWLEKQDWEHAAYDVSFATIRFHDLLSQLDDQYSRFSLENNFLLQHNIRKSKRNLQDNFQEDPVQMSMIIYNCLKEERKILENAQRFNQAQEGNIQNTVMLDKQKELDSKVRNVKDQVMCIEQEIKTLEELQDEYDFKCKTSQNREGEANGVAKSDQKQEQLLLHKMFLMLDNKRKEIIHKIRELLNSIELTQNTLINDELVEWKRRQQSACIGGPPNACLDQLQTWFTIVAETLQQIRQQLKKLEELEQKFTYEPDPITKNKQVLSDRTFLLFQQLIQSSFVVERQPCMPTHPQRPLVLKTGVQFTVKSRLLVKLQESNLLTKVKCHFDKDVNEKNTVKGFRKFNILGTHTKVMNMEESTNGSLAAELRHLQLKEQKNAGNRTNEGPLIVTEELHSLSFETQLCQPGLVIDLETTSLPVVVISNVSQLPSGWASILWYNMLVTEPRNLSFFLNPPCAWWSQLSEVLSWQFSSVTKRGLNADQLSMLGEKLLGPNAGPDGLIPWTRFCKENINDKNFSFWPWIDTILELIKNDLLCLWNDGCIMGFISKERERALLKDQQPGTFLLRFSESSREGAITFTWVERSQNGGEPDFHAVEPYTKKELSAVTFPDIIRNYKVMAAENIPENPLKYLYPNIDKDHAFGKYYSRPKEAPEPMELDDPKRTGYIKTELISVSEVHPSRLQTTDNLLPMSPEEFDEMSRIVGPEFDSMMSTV
Put plainly: Inhibition of LPS-induced STAT1 phosphorylation at Y701 residue in mouse RAW264.7 cells at 40 uM preincubated for 30 mins followed by LPS-stimulation and measured up to 240 mins by Western blot analysis. In kind it is cell-based. The procedure, abridged: as §1

For data set [9], the system named is RAW264.7. Put plainly: Antiinflammatory activity against mouse RAW264.7 cells assessed as inhibition of LPS induced iNOS mRNA expression preincubated for 30 mins followed by LPS challenge and measured after 3 to 12 hrs by SYBR green dye based qRT-PCR analysis. Format: functional, cell-based. The gist of the method:
as §3

The nature of data set [10]: Effect on SAPK/JNK1/2 phosphorylation at T183/Y185 residues in mouse RAW264.7 cells at 40 uM measured after 30 mins by Western blot analysis. Format: ADME, cell-based. The following applies: raw264.7, 0.5 h.
The target in data set [11] is T1, I-kappa-B kinase (Mus musculus). Briefly: Effect on IKK-mediated IkappaBalpha degradation in LPS-stimulated mouse RAW264.7 cells assessed as IkappaBalpha recovery at 40 uM preincubated for 30 mins followed by LPS-stimulation and measured after 20 to 240 mins by Western blot analysis. In kind it is cell-based. The procedure, abridged: as §1
For data set [12], the system named is RAW264.7. Put plainly: Antiinflammatory activity against mouse RAW264.7 cells assessed as inhibition of LPS-induced nitric oxide production preincubated for 30 mins followed by LPS challenge and measured after 18 hrs by Griess assay. Format: functional, cell-based. The procedure, abridged: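 Macrophages (RAW 264.7, 5 × 10^5/well, 24 h settle) were pretreated 30 min in phenol-red-free medium at 0.128–5.0 or 1.0–40 μM, then given LPS 1 μg/mL for 18 h. Culture-supernatant nitrite was read by Griess reaction, and an IC50 was estimated from the concentration–response. n = 3.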

The test system of data set [13] is RAW264.7. Put plainly: Antiinflammatory activity against mouse RAW264.7 cells assessed as inhibition of LPS induced COX2 expression preincubated for 30 mins followed by LPS challenge and measured after 16 hrs by Western blot analysis. In kind it is functional, cell-based.
Data set [14] has as its system RAW264.7. Put plainly: Antiinflammatory activity against mouse RAW264.7 cells assessed as inhibition of LPS induced COX2 expression at 50 uM preincubated for 30 mins followed by LPS challenge and measured after 16 hrs by Western blot analysis. Format: functional, cell-based. The gist of the method:
as §2

Data set [15] concerns RAW264.7. Briefly: Effect on total AKT expression in LPS-stimulated mouse RAW264.7 cells at 40 uM preincubated for 30 mins followed by LPS-stimulation and measured up to 240 mins by Western blot analysis. Format: ADME, cell-based. To be noted: raw264.7, 4 h. The gist of the method:
as §1

Data set [16] deals with RAC-alpha serine/threonine-protein kinase (Mus musculus) (UniProt P31750). Put plainly: Inhibition of LPS-induced AKT phosphorylation at S473 residue in mouse RAW264.7 cells at 5 uM preincubated for 30 mins followed by LPS-stimulation and measured up to 240 mins by Western blot analysis. Format: cell-based. The procedure, abridged:
as §1

Data set [17] is described as follows: Effect on SAPK/JNK1/2 phosphorylation at T183/Y185 residues in mouse RAW264.7 cells at 5 uM measured after 30 mins by Western blot analysis. The following applies: raw264.7, 0.5 h. Format: ADME, cell-based.
The target of data set [18] is T1, I-kappa-B kinase (Mus musculus). Briefly: Effect on IKK-mediated IkappaBalpha degradation in LPS-stimulated mouse RAW264.7 cells assessed as IkappaBalpha recovery at 5 uM preincubated for 30 mins followed by LPS-stimulation and measured after 20 to 240 mins by Western blot analysis. Format: cell-based. The procedure, abridged: as §1
Data set [19] has as its system RAW264.7. Put plainly: Effect on total AKT expression in LPS-stimulated mouse RAW264.7 cells at 5 uM preincubated for 30 mins followed by LPS-stimulation and measured up to 240 mins by Western blot analysis. In kind it is ADME, cell-based. The following applies: raw264.7, 4 h. The procedure, abridged:
as §1

For data set [20], the target named is T2, Signal transducer and activator of transcription 1 (Mus musculus). Briefly: Inhibition of LPS-induced STAT1 phosphorylation at Y701 residue in mouse RAW264.7 cells at 5 uM preincubated for 30 mins followed by LPS-stimulation and measured up to 240 mins by Western blot analysis. In kind it is cell-based. The procedure, abridged: as §1
Data set [21] has as its system RAW264.7. Put plainly: Effect on total STAT1 expression in LPS-stimulated mouse RAW264.7 cells at 5 uM preincubated for 30 mins followed by LPS-stimulation and measured up to 240 mins by Western blot analysis. In kind it is ADME, cell-based. The following applies: raw264.7, 4 h. The procedure, abridged:
as §1

Data set [22] deals with T1, I-kappa-B kinase (Mus musculus). Briefly: Effect on IKK-mediated IkappaBalpha degradation in LPS-stimulated mouse RAW264.7 cells at 5 uM preincubated for 30 mins followed by LPS-stimulation and measured after 10 mins by Western blot analysis. In kind it is cell-based. The procedure, abridged:
as §1

SMILES strings stand for the structures. The source made the active and inactive calls. The rule behind the calls is not given here.

Sequence of RAC-alpha serine/threonine-protein kinase (Mus musculus) (P31750 whole entry): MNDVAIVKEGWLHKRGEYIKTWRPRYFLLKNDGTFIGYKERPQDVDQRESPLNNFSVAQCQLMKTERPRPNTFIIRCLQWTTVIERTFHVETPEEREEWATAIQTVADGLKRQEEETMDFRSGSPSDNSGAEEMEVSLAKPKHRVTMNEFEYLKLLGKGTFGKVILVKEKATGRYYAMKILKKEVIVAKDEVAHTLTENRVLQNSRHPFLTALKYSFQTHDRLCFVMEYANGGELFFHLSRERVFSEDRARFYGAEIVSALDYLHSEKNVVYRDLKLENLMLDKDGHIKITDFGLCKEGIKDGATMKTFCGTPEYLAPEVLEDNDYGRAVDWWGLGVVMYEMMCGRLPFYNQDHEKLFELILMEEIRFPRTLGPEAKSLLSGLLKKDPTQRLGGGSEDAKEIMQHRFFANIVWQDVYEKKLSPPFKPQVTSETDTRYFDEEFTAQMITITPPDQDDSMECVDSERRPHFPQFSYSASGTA

The term IC50 denotes the concentration that inhibits the measured activity by half. Regarding `CO[C@H]1CC(=O)[C@]2(C)[C@H]3CC[C@]4(C)[C@](O)([C@@](C)(O)[C@H]5CC(C)=C(C)C(=O)O5)CC[C@@]4(O)[C@@H]3C[C@H]3O[C@]32[C@H]1O`, the inhibition entry (in data set [1]; with RAW264.7 [3]; in [8]; in the data set with RAW264.7 [14]) was “Active” in each case. Moreover, the Activity was 1.1 µM in the data set on RAW264.7 [2], “Non-Toxic” with RAW264.7 [4], “Not Active” in data set [10] and “Non-Toxic” in the data set with RAW264.7 [15]. For the same compound, the inhibition result in the data set on RAW264.7 [5], with RAW264.7 [6], in the data set on RAW264.7 [9] and with RAW264.7 [13] was “Dose-dependent effect” throughout. For the same compound, the result in data set [7] and in [11] was inactive. Moreover, the 50% inhibitory concentration (IC50) with RAW264.7 [12] amounted to 13.8 µM.
With `CC1=C(C)C(=O)O[C@@H]([C@](C)(O)[C@]2(O)CC[C@@]3(O)[C@@H]4C[C@H]5O[C@]56[C@@H](O)C=CC(=O)[C@]6(C)[C@H]4CC[C@]23C)C1`, the Activity with RAW264.7 [2] is 0.9 µM; in data set [17], “Not Active”; with RAW264.7 [19], “Non-Toxic”; with RAW264.7 [21], “Non-Toxic”. Further, the inhibition result (in the data set on RAW264.7 [3]; in [16]; in [20]; in the data set with RAW264.7 [14]) was “Active” in each case. Also, the inhibition entry in the data set on RAW264.7 [5], in the data set with RAW264.7 [6], in the data set with RAW264.7 [9] and with RAW264.7 [13] was “Dose-dependent effect” each time. The result in data set [18] and in data set [22] was inactive. Also, the concentration for half-maximal inhibition (IC50) in the data set on RAW264.7 [12] is 1.8 µM.
